Measurements as given in PMC3016151 (Investigational New Drugs, 2009).

Assays:
[1] = Pharmacokinetics of telatinib in phase I patients; assay type: in vivo, human; conditions: for Dose normalized AUC, mean: cycle 1 day 14, 150 mg tablets
[2] = system: patients with advanced or metastatic solid tumors; assay: Telatinib-induced toxicity in phase I patients; assay type: in vivo, human
Procedure, shortened: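 Patients with advanced or metastatic solid tumours (ECOG ≤2) took test compound orally, od or bid, continuously (20 mg od to 1,500 mg bid). Adverse events were graded by NCI-CTC v3.0 over all treatment cycles. KDR and FLT4 SNPs were TaqMan-genotyped on a dynamic array using DNA from residual frozen blood. Toxicity was compared by two-sided chi-square (3×2 genotype; 2×2 carrier vs noncarrier).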

[3] = phase I and pharmacological study; cited from earlier work
[4] = system: adenosine triphosphate binding cassette (ABC) B1 (ABCB1) transporter; conditions: in vitro studies; data on file at Bayer Pharmaceuticals Corporation; cited from earlier work
[5] = all treatment cycles, 33 patients, all dose levels

CNC(=O)c1cc(COc2nnc(Nc3ccc(Cl)cc3)c3ccoc23)ccn1 [telatinib, Telatinib]
Dose normalized AUC, mean ([1]; ABCB1 1236C>T genotype CC, n=9): 7.84 | Dose normalized AUC, mean ([1]; ABCB1 1236C>T genotype CT, n=15): 11.60 | Dose normalized AUC, mean ([1]; ABCB1 1236C>T genotype TT, n=5): 4.82 | Dose normalized AUC, mean ([1]; ABCB1 2677G>A/T genotype GG, n=9): 7.84 | Dose normalized AUC, mean ([1]; ABCB1 2677G>A/T genotype TG, n=15): 11.60 | Dose normalized AUC, mean ([1]; ABCB1 2677G>A/T genotype TT, n=5): 4.82 | Dose normalized AUC, mean ([1]; ABCB1 3435C>T genotype CC, n=7): 7.30 | Dose normalized AUC, mean ([1]; ABCB1 3435C>T genotype CT, n=16): 11.10 | Dose normalized AUC, mean ([1]; ABCB1 3435C>T genotype TT, n=6): 6.65 | Dose normalized AUC, mean ([1]; ABCB1 -129T>C genotype CC, n=1): 11.79 | Dose normalized AUC, mean ([1]; ABCB1 -129T>C genotype TC, n=2): 15.65 | Dose normalized AUC, mean ([1]; ABCB1 -129T>C genotype TT, n=26): 8.67 | Dose normalized AUC, mean ([1]; ABCC1 825T>C genotype TC, n=11): 10.90 | Dose normalized AUC, mean ([1]; ABCC1 825T>C genotype TT, n=18): 8.26 | Dose normalized AUC, mean ([1]; ABCC1 1062T>C genotype CC, n=2): 13.45 | Dose normalized AUC, mean ([1]; ABCC1 1062T>C genotype TC, n=10): 9.95 | Dose normalized AUC, mean ([1]; ABCC1 1062T>C genotype TT, n=17): 8.36 | Dose normalized AUC, mean ([1]; ABCC1 2012G>T genotype GG, n=24): 8.80 | Dose normalized AUC, mean ([1]; ABCC1 2012G>T genotype GT, n=4): 13.46 | Dose normalized AUC, mean ([1]; ABCC1 2012G>T genotype TT, n=1): 3.63 | Dose normalized AUC, mean ([1]; ABCC1 rs129081 genotype CC, n=5): 10.22 | Dose normalized AUC, mean ([1]; ABCC1 rs129081 genotype GC, n=15): 10.44 | Dose normalized AUC, mean ([1]; ABCC1 rs129081 genotype GG, n=9): 6.77 | Dose normalized AUC, mean ([1]; ABCG2 346G>A genotype AG, n=4): 6.00 | Dose normalized AUC, mean ([1]; ABCG2 346G>A genotype GG, n=25): 9.78 | Dose normalized AUC, mean ([1]; ABCG2 421C>A genotype CA, n=6): 10.48 | Dose normalized AUC, mean ([1]; ABCG2 421C>A genotype CC, n=23): 8.95 | Dose normalized AUC(0–12), mean (range) ([1]; oral, cycle 1 day 14 (steady-state), AUC(0–12)/actual dose): 9.26 (0.98–34.60) µg.hr/L per mg of dose | Grade 3–4 toxicity, number of patients ([2]; 33 patients): 3 patients | Hypertension (most frequently observed side-effect), number of patients ([2]; 33 patients, unrelated to dose): 7 n | Toxicity: any toxicity grade 1–4 all cycles, No (number of patients) ([2]; FLT4 1480A>G genotype AA): 7 | Toxicity: any toxicity grade 1–4 all cycles, Yes (number of patients) ([2]; FLT4 1480A>G genotype AA): 20 | Toxicity: any toxicity grade 1–4 all cycles, No (number of patients) ([2]; FLT4 1480A>G genotype AG): 3 | Toxicity: any toxicity grade 1–4 all cycles, Yes (number of patients) ([2]; FLT4 1480A>G genotype AG): 3 | Toxicity: any toxicity grade 1–4 all cycles, No (number of patients) ([2]; FLT4 2670C>G genotype CC): 6 | Toxicity: any toxicity grade 1–4 all cycles, Yes (number of patients) ([2]; FLT4 2670C>G genotype CC): 11 | Toxicity: any toxicity grade 1–4 all cycles, No (number of patients) ([2]; FLT4 2670C>G genotype CG): 3 | Toxicity: any toxicity grade 1–4 all cycles, Yes (number of patients) ([2]; FLT4 2670C>G genotype CG): 9 | Toxicity: any toxicity grade 1–4 all cycles, No (number of patients) ([2]; FLT4 2670C>G genotype GG): 1 | Toxicity: any toxicity grade 1–4 all cycles, Yes (number of patients) ([2]; FLT4 2670C>G genotype GG): 3 | Toxicity: any toxicity grade 1–4 all cycles, No (number of patients) ([2]; KDR 1192G>A genotype CC): 5 | Toxicity: any toxicity grade 1–4 all cycles, Yes (number of patients) ([2]; KDR 1192G>A genotype CC): 19 | Toxicity: any toxicity grade 1–4 all cycles, No (number of patients) ([2]; KDR 1192G>A genotype TC): 4 | Toxicity: any toxicity grade 1–4 all cycles, Yes (number of patients) ([2]; KDR 1192G>A genotype TC): 4 | Toxicity: any toxicity grade 1–4 all cycles, No (number of patients) ([2]; KDR 1192G>A genotype TT): 1 | Toxicity: any toxicity grade 1–4 all cycles, Yes (number of patients) ([2]; KDR 1192G>A genotype TT): 0 | Toxicity: any toxicity grade 1–4 all cycles, No (number of patients) ([2]; KDR 1719A>T genotype AA): 1 | Toxicity: any toxicity grade 1–4 all cycles, Yes (number of patients) ([2]; KDR 1719A>T genotype AA): 1 | Toxicity: any toxicity grade 1–4 all cycles, No (number of patients) ([2]; KDR 1719A>T genotype TA): 4 | Toxicity: any toxicity grade 1–4 all cycles, Yes (number of patients) ([2]; KDR 1719A>T genotype TA): 9 | Toxicity: any toxicity grade 1–4 all cycles, No (number of patients) ([2]; KDR 1719A>T genotype TT): 5 | Toxicity: any toxicity grade 1–4 all cycles, Yes (number of patients) ([2]; KDR 1719A>T genotype TT): 13 | Toxicity: any toxicity grade 1–4 all cycles, No (number of patients) ([2]; KDR -604T>C genotype CC): 3 | Toxicity: any toxicity grade 1–4 all cycles, Yes (number of patients) ([2]; KDR -604T>C genotype CC): 7 | Toxicity: any toxicity grade 1–4 all cycles, No (number of patients) ([2]; KDR -604T>C genotype CT): 5 | Toxicity: any toxicity grade 1–4 all cycles, Yes (number of patients) ([2]; KDR -604T>C genotype CT): 13 | Toxicity: any toxicity grade 1–4 all cycles, No (number of patients) ([2]; KDR -604T>C genotype TT): 2 | Toxicity: any toxicity grade 1–4 all cycles, Yes (number of patients) ([2]; KDR -604T>C genotype TT): 3 | Any toxicity grade 1–4, patients [2, 5]: 23 (70) n (%) | Any toxicity grade 3 or 4, patients [2, 5]: 3 (9) n (%) | Hypertension grade 1–4, patients [2, 5]: 7 (21) n (%) | Hypertension grade 3 or 4, patients [2, 5]: 2 (6) n (%) | any grade 1–4 toxicity, number of patients ([2]; during all treatment cycles): 23 out of 33 patients | any grade 1–4 toxicity, share of patients ([2]; during all treatment cycles, 33 patients): 70% | AUC(0–12) interpatient variability, % coefficient of variation [3]: 20–150% | Cmax interpatient variability, % coefficient of variation [3]: 20–150% | dose proportionality of pharmacokinetics [3]: dose proportional | substrate of the ABCB1 transporter [4]: weak substrate
